Laboratory results as given in ChEMBL document CHEMBL1150829, “Novel cytotoxic 4-phenylfuranocoumarins from Calophyllum dispar” (2001).
≈ marks a conversion by molar mass, not a printed value.

How the values were obtained:
KB [1] = assay: Cytotoxicity against human KB cells after 72 hrs by neutral red staining; assay type: functional; conditions: read-out: ED50 (the source's name)
Method in brief: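 Human nasopharyngeal carcinoma KB cells exposed in triplicate to five concentrations (50 to 0.01 µg/mL) of pure compound, or none, for 72 h at 37 °C. Living cells stained with neutral red and optical density read at 540 nm. ED50 is the concentration inhibiting cell growth to 50% of control.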

KB [2] = assay: Growth inhibition of human KB cells at 5 to 6 ug/mL after 72 hrs by neutral red staining; assay type: functional

**Q.** `CC(C)CC(=O)c1c2c(c3oc(=O)cc(-c4ccccc4)c3c1O)C[C@@H](C(C)(C)O)O2` [CYCLOMAMMEISIN] was tested. Which EC50 (KB [1]) did it give?
**A.** 6 µg/mL (≈ 14.2 µM)

**Q.** For `CCCC(=O)c1c(O)c2c(c3c(-c4ccccc4)cc(=O)oc13)O[C@H](C(C)(C)O)C2`, which Inhibition (KB [2]) is on record?
**A.** 50%

**Q.** Which results are given for `CCC(C)C(=O)c1c(O)c2c(c3c(-c4ccccc4)cc(=O)oc13)O[C@H](C(C)(C)O)C2` (stereo not given in full)?
**A.** Inhibition (KB [2]): 50%; EC50 (KB [1]): 15 µg/mL (≈ 35.5 µM)

**Q.** With `C=C(C)[C@@H]1Cc2c(c(C(=O)CC(C)C)c(O)c3c(-c4ccccc4)cc(=O)oc23)O1` as the compound, how does the EC50 (KB [1]) read?
**A.** 40 µg/mL (≈ 98.9 µM)

**Q.** For `COc1cccc2c1C(=O)c1c(O)c3c(c(O)c1C2=O)C[C@@](O)(C(=O)CO)C[C@@H]3O[C@H]1C[C@H](N)[C@H](O)[C@H](C)O1` [DOXORUBICIN], which EC50 (KB [1]) is on record?
**A.** 0.058 µg/mL (≈ 0.107 µM)

**Q.** Which results are given for `CC(C)CC(=O)c1c(O)c2c(c3c(-c4ccccc4)cc(=O)oc13)O[C@H](C(C)(C)O)C2`?
**A.** Inhibition (KB [2]): 50%; EC50 (KB [1]): 9 µg/mL (≈ 21.3 µM)

**Q.** With `CCC(C)C(=O)c1c2c(c3oc(=O)cc(-c4ccccc4)c3c1O)C[C@@H](C(C)(C)O)O2` (stereo not given in full) as the compound, how does the EC50 (KB [1]) read?
**A.** 5 µg/mL (≈ 11.8 µM)

**Q.** With `CCCC(=O)c1c2c(c3oc(=O)cc(-c4ccccc4)c3c1O)C[C@@H](C(C)(C)O)O2` as the compound, how does the EC50 (KB [1]) read?
**A.** 6 µg/mL (≈ 14.7 µM)
